Results taken from ChEMBL document CHEMBL2034974, “Design, synthesis and structure-activity relationships of new triazole derivatives containing N-substituted phenoxypropylamino side chains” (2012).
≈ marks a conversion by molar mass, not a printed value.

How the values were obtained:
Type in all cases: functional
Candida albicans = test: Antifungal activity against Candida albicans after 24 hrs by serial dilution method
In short: (§1)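 NCCLS broth microdilution in 96-well plates, with ATCC or clinical isolate strains. Medium was RPMI 1640 buffered with 0.165 M MOPS, and compounds were dissolved in DMSO and serially diluted in medium. Yeasts were incubated at 35 °C and growth was read at 24 h. MIC80 was taken as the lowest concentration giving ≥80% growth inhibition versus the drug-free control.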

Cryptococcus neoformans = test: Antifungal activity against Cryptococcus neoformans after 72 hrs by serial dilution method
In short: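 Cryptococcus yeast, ATCC or clinical isolate, tested by NCCLS serial dilution in 96-well plates with RPMI 1640 plus 0.165 M MOPS. Compounds were dissolved in DMSO and serially diluted in medium. Incubation was at 35 °C with MIC80 read at 72 h, defined as the lowest concentration giving ≥80% growth inhibition relative to control.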

Pichia kudriavzevii = test: Antifungal activity against Candida krusei after 24 hrs by serial dilution method; in short: as §1
Trichophyton rubrum = test: Antifungal activity against Trichophyton rubrum by serial dilution method
In short: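 Dermatophyte, ATCC or clinical isolate, tested by NCCLS serial-dilution microtest in RPMI 1640 buffered with 0.165 M MOPS. Compounds were dissolved in DMSO and diluted serially in medium, and incubation was at 28 °C. The endpoint was MIC80, the lowest concentration reducing turbidity to ≥80% inhibition of control growth.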

Candida parapsilosis = test: Antifungal activity against Candida parapsilosis after 24 hrs by serial dilution method; details: Lodderomyces parapsilosis; in short: as §1
Candida tropicalis = test: Antifungal activity against Candida tropicalis after 24 hrs by serial dilution method; in short: as §1

Row | SMILES | MIC80 (Candida albicans) | MIC80 (Cryptococcus neoformans) | MIC80 (Pichia kudriavzevii) | MIC80 (Trichophyton rubrum) | MIC80 (Candida parapsilosis) | MIC80 (Candida tropicalis)
1 | OC(CN(CCCOc1ccc(Br)cc1)Cc1ccccc1)(Cn1cncn1)c1ccc(F)cc1F (racemic) | 2 µg/mL (≈ 3.59 µM) | 16 µg/mL (≈ 28.7 µM) | 4 µg/mL (≈ 7.18 µM) | 4 µg/mL (≈ 7.18 µM) | 32 µg/mL (≈ 57.4 µM) | 8 µg/mL (≈ 14.4 µM)
2 | CC(C)(C)OC(=O)CN(CCCOc1ccc(Br)cc1)CC(O)(Cn1cncn1)c1ccc(F)cc1F (racemic) | 4 µg/mL (≈ 6.88 µM) | 64 µg/mL (≈ 110 µM) | 4 µg/mL (≈ 6.88 µM) | 64 µg/mL (≈ 110 µM) | 64 µg/mL (≈ 110 µM) | 16 µg/mL (≈ 27.5 µM)
3 | CC(C)CN(CCCOc1ccc(Br)cc1)CC(O)(Cn1cncn1)c1ccc(F)cc1F (racemic) | 4 µg/mL (≈ 7.64 µM) | 16 µg/mL (≈ 30.6 µM) | 4 µg/mL (≈ 7.64 µM) | 8 µg/mL (≈ 15.3 µM) | 8 µg/mL (≈ 15.3 µM) | 8 µg/mL (≈ 15.3 µM)
4 | Cc1ccc(CN(CCCOc2ccc(Br)cc2)CC(O)(Cn2cncn2)c2ccc(F)cc2F)cc1 (racemic) | 4 µg/mL (≈ 7 µM) | 64 µg/mL (≈ 112 µM) | 8 µg/mL (≈ 14 µM) | 64 µg/mL (≈ 112 µM) | 0.5 µg/mL (≈ 0.875 µM) | 8 µg/mL (≈ 14 µM)
5 | CCOC(=O)CN(CCCOc1ccc(Br)cc1)CC(O)(Cn1cncn1)c1ccc(F)cc1F (racemic) | 4 µg/mL (≈ 7.23 µM) | 32 µg/mL (≈ 57.8 µM) | 32 µg/mL (≈ 57.8 µM) | 16 µg/mL (≈ 28.9 µM) | 16 µg/mL (≈ 28.9 µM) | 16 µg/mL (≈ 28.9 µM)
6 | CCCN(CCCOc1ccccc1)CC(O)(Cn1cncn1)c1ccc(F)cc1F (racemic) | 1 µg/mL (≈ 2.32 µM) | 1 µg/mL (≈ 2.32 µM) | 1 µg/mL (≈ 2.32 µM) | 4 µg/mL (≈ 9.29 µM) | 32 µg/mL (≈ 74.3 µM) | 16 µg/mL (≈ 37.2 µM)
7 | CC(C)(C)OC(=O)CN(CCCOc1ccccc1)CC(O)(Cn1cncn1)c1ccc(F)cc1F (racemic) | 4 µg/mL (≈ 7.96 µM) | > 64 µg/mL | 8 µg/mL (≈ 15.9 µM) | 64 µg/mL (≈ 127 µM) | > 64 µg/mL | 8 µg/mL (≈ 15.9 µM)
8 | CCC(C)n1ncn(-c2ccc(N3CCN(c4ccc(OCC5COC(Cn6cncn6)(c6ccc(Cl)cc6Cl)O5)cc4)CC3)cc2)c1=O (centres undefined) [ITRACONAZOLE] | 0.125 µg/mL (≈ 0.177 µM) | 0.5 µg/mL (≈ 0.709 µM) | 1 µg/mL (≈ 1.42 µM) | 0.125 µg/mL (≈ 0.177 µM) | 4 µg/mL (≈ 5.67 µM) | < 0.125 µg/mL
9 | CCCCN(CCCOc1ccccc1)CC(O)(Cn1cncn1)c1ccc(F)cc1F (racemic) | 2 µg/mL (≈ 4.5 µM) | 4 µg/mL (≈ 9 µM) | 1 µg/mL (≈ 2.25 µM) | 8 µg/mL (≈ 18 µM) | 16 µg/mL (≈ 36 µM) | 8 µg/mL (≈ 18 µM)
10 | C=CCN(CCCOc1ccc(Br)cc1)CC(O)(Cn1cncn1)c1ccc(F)cc1F (racemic) | 2 µg/mL (≈ 3.94 µM) | 4 µg/mL (≈ 7.88 µM) | 2 µg/mL (≈ 3.94 µM) | 8 µg/mL (≈ 15.8 µM) | 16 µg/mL (≈ 31.5 µM) | 1 µg/mL (≈ 1.97 µM)
11 | OC(CN(CCCOc1ccc(Br)cc1)Cc1ccc(F)cc1)(Cn1cncn1)c1ccc(F)cc1F (racemic) | 4 µg/mL (≈ 6.95 µM) | 32 µg/mL (≈ 55.6 µM) | 8 µg/mL (≈ 13.9 µM) | 16 µg/mL (≈ 27.8 µM) | 2 µg/mL (≈ 3.48 µM) | 8 µg/mL (≈ 13.9 µM)
12 | COC(=O)CN(CCCOc1ccc(Br)cc1)CC(O)(Cn1cncn1)c1ccc(F)cc1F (racemic) | 2 µg/mL (≈ 3.71 µM) | 8 µg/mL (≈ 14.8 µM) | 4 µg/mL (≈ 7.42 µM) | 8 µg/mL (≈ 14.8 µM) | 64 µg/mL (≈ 119 µM) | 4 µg/mL (≈ 7.42 µM)
13 | OC(Cn1cncn1)(Cn1cncn1)c1ccc(F)cc1F [FLUCONAZOLE] | 0.5 µg/mL (≈ 1.63 µM) | 2 µg/mL (≈ 6.53 µM) | 4 µg/mL (≈ 13.1 µM) | 1 µg/mL (≈ 3.27 µM) | 1 µg/mL (≈ 3.27 µM) | 1 µg/mL (≈ 3.27 µM)
14 | OC(CN(CCCOc1ccccc1)Cc1ccc(F)cc1)(Cn1cncn1)c1ccc(F)cc1F (racemic) | 4 µg/mL (≈ 8.06 µM) | 8 µg/mL (≈ 16.1 µM) | 8 µg/mL (≈ 16.1 µM) | 32 µg/mL (≈ 64.4 µM) | 16 µg/mL (≈ 32.2 µM) | 8 µg/mL (≈ 16.1 µM)
15 | C=CCN(CCCOc1ccccc1)CC(O)(Cn1cncn1)c1ccc(F)cc1F (racemic) | 0.25 µg/mL (≈ 0.583 µM) | 2 µg/mL (≈ 4.67 µM) | 1 µg/mL (≈ 2.33 µM) | 1 µg/mL (≈ 2.33 µM) | 64 µg/mL (≈ 149 µM) | 1 µg/mL (≈ 2.33 µM)
16 | COC(=O)CN(CCCOc1ccccc1)CC(O)(Cn1cncn1)c1ccc(F)cc1F (racemic) | 2 µg/mL (≈ 4.34 µM) | 16 µg/mL (≈ 34.7 µM) | 4 µg/mL (≈ 8.69 µM) | 2 µg/mL (≈ 4.34 µM) | > 64 µg/mL | 8 µg/mL (≈ 17.4 µM)
17 | C#CCN(CCCOc1ccc(Br)cc1)CC(O)(Cn1cncn1)c1ccc(F)cc1F (racemic) | 0.5 µg/mL (≈ 0.989 µM) | 8 µg/mL (≈ 15.8 µM) | 8 µg/mL (≈ 15.8 µM) | 8 µg/mL (≈ 15.8 µM) | 32 µg/mL (≈ 63.3 µM) | 8 µg/mL (≈ 15.8 µM)
18 | CCN(CCCOc1ccccc1)CC(O)(Cn1cncn1)c1ccc(F)cc1F (racemic) | 0.0313 µg/mL (≈ 0.0752 µM) | 1 µg/mL (≈ 2.4 µM) | 1 µg/mL (≈ 2.4 µM) | 1 µg/mL (≈ 2.4 µM) | 2 µg/mL (≈ 4.8 µM) | 0.5 µg/mL (≈ 1.2 µM)
19 | OC(CNCCCOc1ccccc1)(Cn1cncn1)c1ccc(F)cc1F (racemic) | 0.0625 µg/mL (≈ 0.161 µM) | 1 µg/mL (≈ 2.57 µM) | < 0.125 µg/mL | 2 µg/mL (≈ 5.15 µM) | 0.5 µg/mL (≈ 1.29 µM) | < 0.125 µg/mL
20 | C#CCN(CCCOc1ccccc1)CC(O)(Cn1cncn1)c1ccc(F)cc1F (racemic) | 0.25 µg/mL (≈ 0.586 µM) | 4 µg/mL (≈ 9.38 µM) | 1 µg/mL (≈ 2.34 µM) | 4 µg/mL (≈ 9.38 µM) | 8 µg/mL (≈ 18.8 µM) | 4 µg/mL (≈ 9.38 µM)
21 | CCCN(CCCOc1ccc(Br)cc1)CC(O)(Cn1cncn1)c1ccc(F)cc1F (racemic) | 2 µg/mL (≈ 3.93 µM) | 4 µg/mL (≈ 7.85 µM) | 4 µg/mL (≈ 7.85 µM) | 8 µg/mL (≈ 15.7 µM) | > 64 µg/mL | 2 µg/mL (≈ 3.93 µM)
22 | CCCCN(CCCOc1ccc(Br)cc1)CC(O)(Cn1cncn1)c1ccc(F)cc1F (racemic) | 2 µg/mL (≈ 3.82 µM) | 4 µg/mL (≈ 7.64 µM) | 4 µg/mL (≈ 7.64 µM) | 16 µg/mL (≈ 30.6 µM) | 4 µg/mL (≈ 7.64 µM) | 4 µg/mL (≈ 7.64 µM)
23 | CN(CCCOc1ccccc1)CC(O)(Cn1cncn1)c1ccc(F)cc1F (centres undefined) | 0.0125 µg/mL (≈ 0.0311 µM) | 1 µg/mL (≈ 2.48 µM) | 0.5 µg/mL (≈ 1.24 µM) | 1 µg/mL (≈ 2.48 µM) | 0.125 µg/mL (≈ 0.311 µM) | < 0.125 µg/mL
24 | Cc1ccc(CN(CCCOc2ccccc2)CC(O)(Cn2cncn2)c2ccc(F)cc2F)cc1 (racemic) | 8 µg/mL (≈ 16.2 µM) | 4 µg/mL (≈ 8.12 µM) | 4 µg/mL (≈ 8.12 µM) | 16 µg/mL (≈ 32.5 µM) | 8 µg/mL (≈ 16.2 µM) | 8 µg/mL (≈ 16.2 µM)
25 | CCOC(=O)CN(CCCOc1ccccc1)CC(O)(Cn1cncn1)c1ccc(F)cc1F (racemic) | 2 µg/mL (≈ 4.21 µM) | 8 µg/mL (≈ 16.9 µM) | 4 µg/mL (≈ 8.43 µM) | 8 µg/mL (≈ 16.9 µM) | > 64 µg/mL | 8 µg/mL (≈ 16.9 µM)
26 | CCN(CCCOc1ccc(Br)cc1)CC(O)(Cn1cncn1)c1ccc(F)cc1F (racemic) | 0.5 µg/mL (≈ 1.01 µM) | 1 µg/mL (≈ 2.02 µM) | 4 µg/mL (≈ 8.07 µM) | 2 µg/mL (≈ 4.04 µM) | 2 µg/mL (≈ 4.04 µM) | 1 µg/mL (≈ 2.02 µM)
27 | CN(CCCOc1ccc(Br)cc1)CC(O)(Cn1cncn1)c1ccc(F)cc1F (centres undefined) | 0.5 µg/mL (≈ 1.04 µM) | 1 µg/mL (≈ 2.08 µM) | 2 µg/mL (≈ 4.16 µM) | 2 µg/mL (≈ 4.16 µM) | 1 µg/mL (≈ 2.08 µM) | 2 µg/mL (≈ 4.16 µM)
28 | OC(CN(CCCOc1ccccc1)Cc1ccccc1)(Cn1cncn1)c1ccc(F)cc1F (racemic) | 2 µg/mL (≈ 4.18 µM) | 16 µg/mL (≈ 33.4 µM) | 8 µg/mL (≈ 16.7 µM) | 16 µg/mL (≈ 33.4 µM) | 64 µg/mL (≈ 134 µM) | 8 µg/mL (≈ 16.7 µM)
29 | OC(CNCCCOc1ccc(Br)cc1)(Cn1cncn1)c1ccc(F)cc1F (racemic) | 0.0313 µg/mL (≈ 0.067 µM) | 1 µg/mL (≈ 2.14 µM) | < 0.125 µg/mL | 0.5 µg/mL (≈ 1.07 µM) | 0.5 µg/mL (≈ 1.07 µM) | < 0.125 µg/mL
